Test results: ChEMBL document CHEMBL1143402 (PLoS Med, 2006)

Key:
[1] = test system: Mycobacterium tuberculosis; test: Inhibition of fatty acid synthesis in Mycobacterium bovis BCG after 60 mins; format: functional, organism-based; conditions: variant bovis BCG, 1 h
How it was run: (§1)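 M. bovis BCG culture incubated with compound or DMSO plus 2-^14C acetate at 37 °C for 60 min. Cells saponified with KOH/methanol, acid-extracted into hexane, methyl-esterified. Fatty and mycolic acid subclasses separated by two-solvent TLC (n = 3) and quantified by phosphorimaging as % of control.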

[2] = test system: Mycobacterium tuberculosis; test: Inhibition of alpha-mycolic acid synthesis in Mycobacterium bovis BCG after 60 mins; format: functional, organism-based; conditions: variant bovis BCG, 1 h; how it was run: as §1

SMILES	IC50 [1] [µg/mL]	IC50 [2] [µg/mL]
NNC(=O)c1ccncc1 [ISONIAZID]	> 4	–
C[C@]1(COc2ccc(N3CCC(Oc4ccc(OC(F)(F)F)cc4)CC3)cc2)Cn2cc([N+](=O)[O-])nc2O1	> 0.25	> 0.25
